STAT3 activator: IL-6 driven STAT3 reporter potentiators, primary screen, U3A cells, luciferase, luminescence, MLSCN library; IL-6 STAT3-luciferase reporter; 100% = signal with IL-6 EC80 alone; activation (% of control), % at 5.6 µM; hit rate 0.91% among 190,000;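 active means activation above the screen-wide mean of compound activation plus 3 SD, cut at about 130% in these data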;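 further: 0% = background luminescence of wells with medium and substrate only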
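System – human U3A cells carrying STAT3-luciferase construct · Probe or stimulus – Interleukin-6, 33 ng/mL · Schedule – compound 1 h, then IL-6 6 h at 37 °C · Signal – luminescence from STAT3-driven luciferase reporter · Evaluation – percent of IL-6-only median luminescence · Benchmarks – IL-6-only high control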
zVAD death inh: inhibitors of zVAD-triggered necroptosis, primary screen, L929 cells; L929 zVAD necroptosis rescue, ATP luminescence, 24 h; with zVAD 60 µM; viability rescue, % at 10 µM; hit rate 0.38% among 220,000; AID 1377, 2008;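 active means activation, scaled between plate controls, above about 75%, limit read from the data; inactive means activation under that limit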;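 further: 0% = zVAD with DMSO and 100% = DMSO alone without zVAD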
STAT3 inh-1: IL-6 driven STAT3 reporter inhibitors, primary screen, U3A cells, luciferase, luminescence, MLSCN library. IL-6 STAT3-luciferase reporter; host cell line lacks STAT1. inhibition, % at 5.5 µM. hit rate 0.89% among 190,000;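 active means inhibition above the mean inhibition across all screened compounds plus 3 SD, cut at about 44% in these data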;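 further: 0% = DMSO only wells and 100% = 100 µM nifuroxazide control wells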
TNF necrop inh: inhibitors of TNF-alpha triggered necroptosis, primary screen, cell-based, Jurkat FADD-/-, single concentration; Jurkat FADD-/- TNF necroptosis rescue, ATP luminescence, 24 h; 0 = TNF only, 100 = no-TNF cells; activation (protection from cell death), % at 10 µM; hit rate 0.068% among 220,000;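 active means activation, meaning protection from cell death, of at least 50% relative to plate controls; inactive means activation below 50%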;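 further: necroptosis triggered by 40 ng/mL TNF-alpha added together with compound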
STAT1 inh: STAT1 signaling inhibitors, primary screen, cell-based, HTS, luciferase reporter | NIH 3T3 STAT1-luciferase reporter, IFN-gamma, luminescence | inhibition, % at 5.5 µM | hit rate 0.35% among 200,000 | AID 920, 2007;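 active means inhibition above a set limit, the mean inhibition across all tested compounds plus 3 SD, cut at about 34% in these data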;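 further: 0% = IFN-gamma with DMSO and 100% = IFN-gamma with 300 µM nifuroxazide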
STAT3 inh-2: STAT3 reporter inhibitors, retest of hits, confirmation, U3A cells, luciferase, luminescence. shares compounds with STAT3 inh-1. IL-6 STAT3 luciferase reporter; cell line lacks STAT1. inhibition, % at 5.7 µM. hit rate 45% among 1,200. AID 1265, 2008;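 active means inhibition above the hit cutoff computed for the primary STAT3 screen, cut at about 44% in these data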;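 further: 0% = IL-6 plus DMSO and 100% = IL-6 plus nifuroxazide control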
NFkB inh 2: NF-kB reporter inhibitors in human cells, confirmation, counter-screen for STAT3 inhibitor project, cell-based, HEK293T, luciferase, TNF-alpha stimulus; shares compounds with STAT3 inh-1; TNF-alpha induced; inhibition, % at 5.7 µM; hit rate 36% among 1,200; AID 1308, 2008;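 active means inhibition above the mean of solvent-only control wells plus 3 SD, cutoff set per campaign, cut at about 13% in these data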;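 further: 0% = TNF-alpha with DMSO and 100% = TNF-alpha with MG high control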
STAT1 inh STAT3c: STAT1 reporter inhibitors, IFN-gamma induced, confirmation, counter-screen for STAT3 inhibitor project, cell-based, NIH 3T3, luciferase luminescence | shares compounds with STAT3 inh-1 | NIH 3T3 STAT1-luciferase reporter | inhibition, % at 5.7 µM | hit rate 27% among 1,200;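 active means inhibition above the mean plus 3 SD of solvent-only control wells, limit set per screening run, cut at about 16% in these data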;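 further: 0% = DMSO with IFN-gamma and 100% = nifuroxazide control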
* hit, by the source's call. Most compounds without a hit are left out; they make up all but 2.1% or so of the library.

`COc1ccc(O)c(C(=O)CC(=O)c2ccc(F)cc2)c1` gave STAT3 activator 35.1, zVAD death inh 3.1, STAT3 inh-1 77.3*, TNF necrop inh -10.2, STAT1 inh -11.1, STAT3 inh-2 26.7, NFkB inh 2 -10.3 and STAT1 inh STAT3c -112.1.
O=C1CCNc2ccc(-c3ccccc3)cc21 was read as STAT3 activator 91.6, STAT3 inh-1 13.1, TNF necrop inh 0.8 and STAT1 inh -9.8.
CC(C)Cn1c(N)c(C(=O)COC(=O)CCc2nc3ccccc3s2)c(=O)n(C)c1=O was read as STAT3 activator 41.5, zVAD death inh -0.9, STAT3 inh-1 70.4*, TNF necrop inh -2.5, STAT1 inh 24.8, STAT3 inh-2 74.5*, NFkB inh 2 7.5 and STAT1 inh STAT3c 15.7.
`Clc1ccc(-c2ccc(/C=N/Nc3nncc(-c4ccccc4)n3)o2)cc1` gave STAT3 activator 101.5, zVAD death inh -0.5, STAT3 inh-1 -1.6, TNF necrop inh -0.7 and STAT1 inh -6.9.
Nc1nc2c(Cl)ccc(Cl)c2s1 was read as STAT3 activator 64.6, zVAD death inh 2.3, STAT3 inh-1 45.6*, TNF necrop inh -1.0, STAT1 inh 15.7, STAT3 inh-2 40.5, NFkB inh 2 -7.1 and STAT1 inh STAT3c -14.3.
`Cc1cccc(N2CCN(C(=O)CSCc3c(C)noc3C)CC2)c1C` gave STAT3 activator 45.7, zVAD death inh 0.3, STAT3 inh-1 69.6*, TNF necrop inh -15.3, STAT1 inh 22.0, STAT3 inh-2 59.1*, NFkB inh 2 11.3 and STAT1 inh STAT3c 14.3.
Screening Fc1ccc(C2c3[nH]c4ccccc4c3CCN2Cc2ccoc2)cc1 (centres undefined) returned STAT3 activator 115.4, zVAD death inh 0.4, STAT3 inh-1 -13.1, TNF necrop inh 0.9 and STAT1 inh -1.1.
For O=C(CSc1cnc2ccccc2n1)c1ccc(F)cc1 the results were STAT3 activator 52.1, zVAD death inh 0.1, STAT3 inh-1 58.1*, TNF necrop inh 1.0, STAT1 inh -17.1, STAT3 inh-2 -2.7, NFkB inh 2 -37.1 and STAT1 inh STAT3c -69.6.
Screening CCOc1ccc(C2C(C(=O)c3cccs3)=C(O)C(=O)N2Cc2cccnc2)cc1 (centres undefined) returned STAT3 activator 103.7, zVAD death inh 4.8, STAT3 inh-1 -2.3, TNF necrop inh 0.5 and STAT1 inh -13.9.
Screening COCCN(CCOC)C(=O)c1cc2c(=O)n3ccccc3nc2s1 returned STAT3 activator 113.6, zVAD death inh -0.2, STAT3 inh-1 -10.8, TNF necrop inh -3.2 and STAT1 inh -8.4.
Screening CCOC(=O)N1CCN(C(=O)CSCC(=O)Nc2nc(-c3ccc(-c4ccccc4)cc3)cs2)CC1 returned STAT3 activator 43.8, zVAD death inh 0.2, STAT3 inh-1 72.4*, TNF necrop inh -8.5, STAT1 inh -0.2, STAT3 inh-2 72.8*, NFkB inh 2 15.4* and STAT1 inh STAT3c -8.1.
For Cc1ccc(-n2c(-c3ccccc3)c[n+]3c2CCC3)cc1 the results were STAT3 activator 51.4, zVAD death inh -1.8, STAT3 inh-1 61.8*, TNF necrop inh -7.2, STAT1 inh 26.2, STAT3 inh-2 50.3*, NFkB inh 2 2.3 and STAT1 inh STAT3c 23.2*.
`O=C(NC1CCN(Cc2ccccc2)CC1)c1ccc2c(c1)[nH]c(=O)n2Cc1ccc(F)cc1` gave STAT3 activator 63.2, zVAD death inh 12.1, STAT3 inh-1 47.4*, TNF necrop inh -5.6, STAT1 inh 9.3, STAT3 inh-2 51.1*, NFkB inh 2 17.1* and STAT1 inh STAT3c 8.4.
O=C(Nc1ccc(NC(=O)C2CCCCC2)cn1)c1ccco1 was read as STAT3 activator 48.4, zVAD death inh 0.9, STAT3 inh-1 62.1*, TNF necrop inh 3.0, STAT1 inh -44.0, STAT3 inh-2 30.4, NFkB inh 2 -23.2 and STAT1 inh STAT3c -62.2.
Screening Cc1cc(C(=O)CSc2nc(N)cc(=O)[nH]2)c(C)n1CCc1ccc(F)cc1 returned STAT3 activator 62.6, zVAD death inh 0.1, STAT3 inh-1 46.0*, TNF necrop inh -1.2, STAT1 inh 18.7, STAT3 inh-2 41.4, NFkB inh 2 5.7 and STAT1 inh STAT3c 12.5.
COCCN1C(=O)c2oc3ccccc3c(=O)c2C1c1ccc(O)c(OC)c1 (centres undefined) was read as STAT3 activator 112.0, zVAD death inh 1.6, STAT3 inh-1 -14.5, TNF necrop inh 2.4 and STAT1 inh -3.4.
Screening Cc1noc(C)c1CSCC(=O)N1CCN(c2ccc(F)cc2)CC1 returned STAT3 activator 67.0, zVAD death inh -0.1, STAT3 inh-1 45.8*, TNF necrop inh -4.1, STAT1 inh 27.2, STAT3 inh-2 30.8, NFkB inh 2 2.6 and STAT1 inh STAT3c 4.3.
O=C(Nc1ccccc1)Nc1ccc(C(=O)N2CCCC2)cc1 was read as STAT3 activator 64.1, zVAD death inh 17.5, STAT3 inh-1 44.9*, TNF necrop inh -10.7, STAT1 inh 30.1, STAT3 inh-2 23.3, NFkB inh 2 -6.9 and STAT1 inh STAT3c -24.2.
Screening O=C1C2C3C=CC(C3)C2C(=O)N1CC1CCCO1 (centres undefined) returned STAT3 activator 99.4, zVAD death inh -0.6, STAT3 inh-1 4.5, TNF necrop inh 0.1 and STAT1 inh -1.0.
For CCCCCCCSc1nc(N)cc(=O)[nH]1 the results were STAT3 activator 95.9, zVAD death inh 0.0, STAT3 inh-1 10.5, TNF necrop inh -2.3 and STAT1 inh -0.8.
For O=C(Nc1ccc(NC(=O)c2ccco2)nc1)c1ccco1 the results were STAT3 activator 57.4, zVAD death inh 5.2, STAT3 inh-1 53.5*, TNF necrop inh -1.3, STAT1 inh -0.7, STAT3 inh-2 5.0, NFkB inh 2 -21.8 and STAT1 inh STAT3c -62.2.
`COc1ccc(-n2c(C)cc(/C=N/Nc3nc(N4CCOCC4)nc(N4CCOCC4)n3)c2C)cc1` gave STAT3 activator 95.2, zVAD death inh 0.1, STAT3 inh-1 7.8, TNF necrop inh 1.6 and STAT1 inh 2.6.
COC(=O)c1ccc(NC(=S)NCCCN2CCCC2=O)cc1 was read as STAT3 activator 105.5, zVAD death inh 0.9, STAT3 inh-1 0.0, TNF necrop inh 0.1 and STAT1 inh -4.2.
`CNC(=S)N/N=C/c1ccc(OCC(=O)Nc2c(C)cc(C)cc2C)c(OC)c1` gave STAT3 activator 126.3, zVAD death inh 4.3, STAT3 inh-1 -37.6, TNF necrop inh 1.9 and STAT1 inh -0.1.

High-throughput results deposited in PubChem BioAssay by several laboratories.
